According to ChEMBL document CHEMBL3232757, “Structure-activity relationships for withanolides as inducers of the cellular heat-shock response” (J Med Chem, 2014):
Activity calls are given as the source filed them. The rule behind the calls is not given here.

Key:
[1] = tested on: Mus musculus; test: Induction of heat shock activity in mouse assessed as upregulation of HSP72 protein level in spleen at 25 mg/kg, sc after 18 hrs by immunoblotting analysis; type: functional, organism-based; design: dose 25 mg/kg
Procedure, shortened: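 Mice were randomly assigned. Dosing was by subcutaneous injection, 25 mg/kg, in hydroxypropyl β-cyclodextrin 30% w/v with DMSO 10% v/v; vehicle controls got an equal volume; five mice per group. Spleens were taken about 18 h later, snap-frozen, pulverized and lysed in nonionic detergent buffer. 15 μg protein/lane went to SDS-PAGE and immunoblotting for HSP72. Band intensity was normalized to β-actin. Variance versus vehicle was compared by F test.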

[2] = tested on: Mus musculus; test: Induction of heat shock activity in mouse assessed as upregulation of HSP72 protein level in spleen at 40 mg/kg, sc after 18 hrs by immunoblotting analysis relative to control; type: functional, organism-based; design: dose 40 mg/kg
Procedure, shortened: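 Mice given a single subcutaneous dose in cyclodextrin vehicle (hydroxypropyl β-cyclodextrin 30% w/v, DMSO 10% v/v). Controls received an equal volume of vehicle alone. Three mice per group at 40 mg/kg. Spleens harvested about 18 h after dosing, snap-frozen and lysed in nonionic detergent buffer. 15 μg protein/lane run on SDS-PAGE and immunoblotted for HSP72 and β-actin. HSP72 band intensity normalized to actin; Student's t test versus vehicle.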

[3] = Cytotoxicity against human CHP100 cells assessed as inhibition of cell survival at 4 uM after 24 hrs by MTT assay relative to control; type: functional; conditions: CHP100, 24 h
[4] = Cytotoxicity against human CHP100 cells assessed as inhibition of cell survival after 24 hrs by MTT assay; type: functional, cell-based; conditions: CHP100, 24 h
[5] = target: Heat shock 70 kDa protein 6 (Homo sapiens) (UniProt P17066); test: Induction of […] (unknown origin)-mediated heat shock response expressed in human 293T cells coexpressing GFP assessed as heat shock index after overnight incubation by luciferase reporter gene assay relative to control; type: cell-based
Procedure, shortened: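 293T cells transduced with a lentiviral EGFP–firefly luciferase fusion under HSP70B′ promoter elements, enriched by heat shock (42 °C, 1 h) plus FACS, then reverse-sorted to remove constitutive expressers. Cells in DMEM/10% FBS were seeded at 20 000/well and given serial dilutions next day, quadruplicate wells, overnight. Read by Steady-Glo luminescence. Index = [Log2(treated/control)]/concentration (μM) at maximal response.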

[6] = Cytotoxicity against human NCI-H929 cells after 3 days by Alamar blue assay; type: functional, cell-based; conditions: NCI-H929, 72 h
[7] = organism: Mus musculus; test: Induction of heat shock protein-mediated heat shock response in mouse 3T3-Y9-B12 cells assessed as heat shock index after 24 hrs by fluorescence assay relative to control; type: cell-based
Procedure, shortened: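 Mouse 3T3-Y9-B12 heat-shock reporter cells seeded 20 000/well, left to adhere overnight, then exposed 24 h to compound at 1, 2, or 4 μM. After PBS wash, fluorescence read at excitation 485 nm and emission 530 nm. Heat-shock index calculated as [Log2(treated/control)]/concentration (μM).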

Heat shock 70 kDa protein 6 (Homo sapiens), sequence (P17066 whole entry, the tested form may be a part): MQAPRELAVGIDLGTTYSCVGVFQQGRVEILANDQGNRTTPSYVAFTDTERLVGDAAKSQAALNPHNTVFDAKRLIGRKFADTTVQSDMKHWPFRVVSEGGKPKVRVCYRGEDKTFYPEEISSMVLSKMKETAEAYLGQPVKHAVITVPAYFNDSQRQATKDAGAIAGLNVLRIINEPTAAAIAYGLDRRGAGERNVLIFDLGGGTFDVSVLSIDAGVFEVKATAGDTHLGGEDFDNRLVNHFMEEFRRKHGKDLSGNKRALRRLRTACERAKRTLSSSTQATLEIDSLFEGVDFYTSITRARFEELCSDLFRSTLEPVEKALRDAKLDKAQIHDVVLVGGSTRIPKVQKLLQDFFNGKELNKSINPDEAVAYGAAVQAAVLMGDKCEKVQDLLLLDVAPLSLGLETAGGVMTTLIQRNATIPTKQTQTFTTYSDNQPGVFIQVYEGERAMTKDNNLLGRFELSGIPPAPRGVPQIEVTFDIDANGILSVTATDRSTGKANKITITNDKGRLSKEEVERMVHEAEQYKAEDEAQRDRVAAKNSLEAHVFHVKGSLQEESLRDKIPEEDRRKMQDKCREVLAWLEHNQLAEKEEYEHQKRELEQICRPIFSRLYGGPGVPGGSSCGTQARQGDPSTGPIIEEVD

Structure (SMILES)	Activity [1]	Activity [2]	inhibition at 4 µM [3] [%]	IC50 [4] [nM]	Activity [5]	fold change (FC) [5]	IC50 [6] [nM]	fold change (FC) [7]
CC(=O)OCC1=C(C)C[C@H]([C@@H](C)[C@H]2CC[C@H]3[C@@H]4C[C@H]5O[C@]56[C@H](OC(C)=O)C=CC(=O)[C@]6(C)[C@H]4CC[C@]23C)OC1=O	Active	Active	–	–	–	–	–	–
CC(=O)OCC1=C(C)C[C@H]([C@@H](C)[C@H]2CC[C@H]3[C@@H]4C[C@H]5O[C@]56[C@H](O)C=CC(=O)[C@]6(C)[C@H]4CC[C@]23C)OC1=O	–	–	> 80	220	Dose-dependent effect	3.69	50	4.7
CC1=C(CO)C(=O)O[C@@H]([C@@H](C)[C@H]2CC[C@H]3[C@@H]4C[C@H]5O[C@]56[C@@H](O)C=CC(=O)[C@]6(C)[C@H]4CC[C@]23C)C1 [WITHAFERIN A]	inactive	–	> 80	970	Dose-dependent effect	1.35	250	2.1
CC(=O)O[C@H]1C=CC(=O)[C@]2(C)[C@H]3CC[C@]4(C)[C@@H]([C@H](C)[C@H]5CC(C)=C(CO)C(=O)O5)CC[C@H]4[C@@H]3C[C@H]3O[C@]132	–	–	> 80	780	–	1.73	250	–
